Assay [1] deals with T1, Protein deacetylase HDAC6 (Homo sapiens) (UniProt Q9UBN7).
T1 sequence (whole entry): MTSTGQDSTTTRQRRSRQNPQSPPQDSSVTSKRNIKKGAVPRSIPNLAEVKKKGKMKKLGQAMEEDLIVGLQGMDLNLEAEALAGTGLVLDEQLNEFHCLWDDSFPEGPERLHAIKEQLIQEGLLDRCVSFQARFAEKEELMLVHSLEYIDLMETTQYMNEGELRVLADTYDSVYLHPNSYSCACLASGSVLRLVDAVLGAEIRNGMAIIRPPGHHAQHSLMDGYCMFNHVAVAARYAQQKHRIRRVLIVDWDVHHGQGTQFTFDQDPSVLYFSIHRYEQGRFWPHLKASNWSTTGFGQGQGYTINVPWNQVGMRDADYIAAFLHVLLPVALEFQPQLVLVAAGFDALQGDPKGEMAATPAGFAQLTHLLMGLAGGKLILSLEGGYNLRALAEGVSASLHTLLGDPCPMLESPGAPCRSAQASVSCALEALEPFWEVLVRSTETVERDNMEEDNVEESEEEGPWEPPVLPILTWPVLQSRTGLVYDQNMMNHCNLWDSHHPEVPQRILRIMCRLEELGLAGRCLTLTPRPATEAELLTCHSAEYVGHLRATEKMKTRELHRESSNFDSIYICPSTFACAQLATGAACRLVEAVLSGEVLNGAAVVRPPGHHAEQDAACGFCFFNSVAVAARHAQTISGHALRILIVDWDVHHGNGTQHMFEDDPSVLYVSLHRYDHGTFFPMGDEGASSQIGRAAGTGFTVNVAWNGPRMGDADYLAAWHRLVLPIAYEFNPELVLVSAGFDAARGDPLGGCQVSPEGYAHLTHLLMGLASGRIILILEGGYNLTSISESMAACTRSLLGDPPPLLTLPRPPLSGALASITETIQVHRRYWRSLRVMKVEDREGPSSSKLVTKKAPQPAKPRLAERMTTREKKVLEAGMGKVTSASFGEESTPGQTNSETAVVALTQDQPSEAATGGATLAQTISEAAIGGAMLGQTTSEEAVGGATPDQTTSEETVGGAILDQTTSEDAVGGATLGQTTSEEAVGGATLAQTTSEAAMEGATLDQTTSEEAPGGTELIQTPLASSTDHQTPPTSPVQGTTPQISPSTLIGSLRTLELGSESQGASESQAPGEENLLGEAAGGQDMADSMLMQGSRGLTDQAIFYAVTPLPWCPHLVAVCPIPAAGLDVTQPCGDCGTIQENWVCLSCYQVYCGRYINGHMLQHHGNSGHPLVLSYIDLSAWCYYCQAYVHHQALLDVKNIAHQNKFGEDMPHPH
The experiment in a line: Inhibition of HDAC6 in human SH-SY5Y cells transfected with pCAX FLAG APP and pRK5-EGFP-Tau P301L plasmids assessed as reduction in formed Tau P301L mutant aggregates level at 1 uM after 24 hrs by Western blot analysis. The class given is cell-based. The procedure, abridged:
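Cotransfected SH-SY5Y cells (1 × 10^7) treated 24 h at 1 µM, lysed in sucrose/HEPES pH 7.2 buffer; 190,000 g supernatant = cytosol. Pellet treated with 5 µM nocodazole, re-spun; residual pellet extracted with sodium carbonate pH 11.5 and washed in 1% SDS to give aggregate fraction. Equal protein by SDS-PAGE immunoblot.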
(In western blotting, separated proteins are transferred to a membrane and probed.)

Assay [2] concerns the target T1, Protein deacetylase HDAC6 (Homo sapiens). The experiment in a line: Inhibition of HDAC6 in human SH-SY5Y cells transfected with pCAX FLAG APP and pRK5-EGFP-Tau P301L plasmids assessed as inhibition of amyloid beta (1 to 40)-induced Tau P301L mutant phosphorylation at 1 uM after 24 hrs by Western blot analysis.
For assay [3] the target is unchanged. The experiment in a line: Inhibition of HDAC6 in human SH-SY5Y cells transfected with pCAX FLAG APP and pRK5-EGFP-Tau P301L plasmids assessed as suppression of phosphorylated tau P301L mutant-induced apoptosis by measuring accumulation at sub-G1 phase at 0.1 uM after 24 hrs by propidium iodide staining-based flow cytometry (reference value: 22.01%). Format: cell-based. On the set-up: scale not given: the % may be the effect or the level left. On the technique in general: In flow cytometry, cells or beads pass a laser one at a time.

The source made the active and inactive calls. No cut-off for these calls is given here.

For the compound `COc1ccc(C(=O)c2ccc3c(ccn3Cc3ccc(C(=O)NO)cc3)c2)cc1`, the inhibition result in assay [1] and in assay [2] was “Active” in each case. For the same compound, in assay [3], the Activity turned out to be 13.5%.

The values are drawn from ChEMBL document CHEMBL4196108, “5-Aroylindoles Act as Selective Histone Deacetylase 6 Inhibitors Ameliorating Alzheimer's Disease Phenotypes” (J Med Chem, 2018).
